# Screening data as filed in PubChem BioAssay.
# MT1-MMP act inh: blocks activation of human MT1-MMP. P50281. HT1080 RFP-PRO-GFP cells, GFP/RFP ratio fluorescence, overnight; percent of plate control window, DMSO zero. GFP/RFP ratio change, % at 20 µM. 360,000 compounds, 0.061% hits. AID 651647;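 active = GFP/RFP ratio change of at least 30% with cell ATP level not reduced by more than half and red fluorescence within 50% of control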
#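 system = RFP-PRO-GFP reporter HT1080 cells | dosing = 20 µM single dose, 1% DMSO | timing = overnight cell settling, then overnight compound exposure, 37 °C, 5% CO2 | read-out basis = GFP/RFP fluorescence ratio | controls = DMSO and RFP-L50D-GFP cell wells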
# FAS-TE inh: inhibitors of human fatty acid synthase thioesterase domain; recombinant FAS-TE, OMFH fluorogenic substrate, fluorescence endpoint; 360,000 compounds, 0.67% hits; P49327; inhibition, % at 15 µM;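 active = compounds whose normalised, plate-corrected inhibition of enzyme fluorescence in the single-dose primary screen is 50% or more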;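 also: 0% = DMSO with enzyme and 100% = substrate without enzyme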
# DAGLB inhibitor: blocks human DAGLB lipase activity; Q8NCG7; HEK293T DAGLB membrane lysate, EnzChek fluorogenic substrate; inhibition, % at 5.17 µM; 340,000 compounds, 0.059% hits; AID 504411; in the data active = inhibition above about 34%;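 also: 0% = enzyme with vehicle and 100% = wells lacking enzyme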
# Target sequence (Q8NCG7 whole entry, looked up): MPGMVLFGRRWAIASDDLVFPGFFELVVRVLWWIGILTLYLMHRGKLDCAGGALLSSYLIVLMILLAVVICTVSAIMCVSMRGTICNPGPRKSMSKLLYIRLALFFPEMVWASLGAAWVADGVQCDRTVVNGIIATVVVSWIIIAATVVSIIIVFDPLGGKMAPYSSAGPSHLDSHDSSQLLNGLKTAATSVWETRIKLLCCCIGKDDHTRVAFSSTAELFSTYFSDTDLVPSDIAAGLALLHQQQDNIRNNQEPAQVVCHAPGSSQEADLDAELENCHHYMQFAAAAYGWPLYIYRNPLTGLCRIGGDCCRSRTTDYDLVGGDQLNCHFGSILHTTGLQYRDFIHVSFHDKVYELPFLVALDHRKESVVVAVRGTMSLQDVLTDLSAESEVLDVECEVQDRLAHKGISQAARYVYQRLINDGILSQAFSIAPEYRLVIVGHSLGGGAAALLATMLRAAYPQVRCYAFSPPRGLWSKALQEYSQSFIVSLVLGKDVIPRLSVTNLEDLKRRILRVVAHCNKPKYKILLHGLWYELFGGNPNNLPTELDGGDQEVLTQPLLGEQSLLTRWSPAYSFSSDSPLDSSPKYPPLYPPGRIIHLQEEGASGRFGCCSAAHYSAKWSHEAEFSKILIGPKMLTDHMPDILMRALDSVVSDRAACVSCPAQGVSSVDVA
# SKN-1 inh: blocks SKN-1 activity in C. elegans; C. elegans VP596 Pgst-4::GFP/RFP ratio, acrylamide-induced, 24 h; inhibition, % at 21.8 µM; 360,000 compounds, 0.49% hits; AID 624304;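 active = interference check ratio from 0.5 to 1.5 plus GFP to RFP signal ratio inhibition reaching or exceeding a fixed threshold, cut at about 30% in these data, passing the limit was not always enough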
# iPSC survival up: increases survival of single human iPS cells | hiPSC single-cell survival, ATPlite luminescence; 100% = ROCK inhibitor wells, 0% = DMSO | survival enhancement, % at 20 µM | 360,000 compounds, 0.044% hits | AID 602274; in the data active = survival enhancement above about 18%;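 also: cells exposed to compounds for 16 hours before the ATP read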
# FAS-TE inh conf: FAS thioesterase (human) inhibition, confirmation | shares compounds with FAS-TE inh | recombinant FAS-TE, OMFH fluorogenic substrate, fluorescence | inhibition, % at 15 µM | 2,300 compounds, 45% hits | AID 624325;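 active = compounds inhibiting the enzyme by at least 50% at 15 µM in any one of the replicates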;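 also: 0% = enzyme with DMSO only and 100% = wells lacking enzyme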
# An asterisk follows results filed as active; x = not tested or not shown. Sampled rows, rich in hits. Any-hit rate of the full collection: about 1.3%.
SMILES,MT1-MMP act inh,FAS-TE inh,DAGLB inhibitor,SKN-1 inh,iPSC survival up,FAS-TE inh conf
COc1ccc(/C=C(/NC(=O)c2ccc([N+](=O)[O-])cc2)C(=O)NCCCN(C)C)cc1,0,71*,0,0,0,77*
COC(=O)C[C@@H]1OC[C@H](CO)N1S(=O)(=O)c1ccc(C)cc1,3,x,x,5,x,x
CC(C)C[C@@H](CN1CCC[C@@H]1CN1C(=S)NC[C@@H]1Cc1ccc(O)cc1)N1C[C@H](Cc2ccc(O)cc2)N(CC2CCCCC2)C1=S,-1,-53,x,1,-4,x
Cn1c(O)c(N=NC(=S)Nc2ccccc2F)c2cc(S(=O)(=O)N3CCOCC3)ccc21,5,9,8,2,-1,x
CCCCNC(=O)CCC(=O)Nc1ccc2nc(N3CCC(C)CC3)cc(C)c2c1,-1,60*,2,-7,2,45
O=C1C2C3C=CC(C3)C2C(=O)N1CC1CCCO1 (centres undefined),-3,-9,0,-11,0,x
COc1ccccc1C(=O)COC(=O)c1cc([N+](=O)[O-])ccc1N1CCOCC1,4,68*,-1,13,1,34*
O=C1CC(c2ccccc2)CC2=C1C1(CCCC1)N=C(Nc1nc3ccccc3o1)N2 (centres undefined),-25,69*,x,-2,0,10
Cc1cc(C)c(C(=O)COC(=O)c2cc([N+](=O)[O-])ccc2N2CCOCC2)cc1C,4,57*,-1,22,0,33
Fc1cccc(Cc2c(-c3cccc(Cl)c3)nc3ccc(Cl)cn23)c1,-2,10,x,4,0,x
CCN(CC)S(=O)(=O)c1cccc(-c2n[nH]c(=S)n2/N=C/c2ccc(OC(F)F)cc2)c1,11,52*,3,1,1,44
O=C(NCCN1CCC(n2c(=O)[nH]c3ccccc32)CC1)N1c2ccccc2Sc2ccccc21,6,-6,x,1,-1,x
O=C(NCCCN1CCOCC1)C1CC(=O)N(CCc2ccccc2)C1 (centres undefined),-1,-8,-7,-7,0,x
Cc1nn(-c2ccccc2)c(N2CCCC2)c1/C=N/NC(=O)c1cc(-c2ccccn2)nc2ccccc12,-13,77*,0,0,-1,26
CCOc1ccc(CCNC(=O)C2CCCN(S(=O)(=O)N3CCCCC3)C2)cc1OCC (centres undefined),2,0,x,13,-1,x
O=C(/C=C/c1cccc([N+](=O)[O-])c1)NCCSc1ccccc1,0,69*,-3,-7,3,80*
O=C1CC(c2ccccc2)c2cc(O)ccc2O1 (centres undefined),6,-10,-5,-2,-1,x
COC(=O)[C@]1(Cc2ccccc2)N[C@H](c2ccc(-c3ccc(Cl)c(Cl)c3)cc2)[C@@H]2C(=O)N(C)C(=O)[C@@H]21,2,90*,-1,28,2,22
O=C(COC(=O)c1cc([N+](=O)[O-])ccc1N1CCOCC1)Nc1cccc(F)c1,x,90*,2,-7,0,93*
COC(=O)[C@]12CCCCC=C1N(CCC1=CCCCC1)C(=O)[C@H](CC(=O)NCc1cccc3ccccc13)C2,-7,19,x,0,0,x
C[C@H](CO)N1C[C@H](C)[C@H](CN(C)S(=O)(=O)c2ccc(Cl)cc2)OCc2ccccc2-c2c(n(C)c3ccccc23)C1=O,-11,69*,-5,4,3,28
Cc1cc2nc3n(c2cc1C)CC1CC(C(=O)NCc2cccc(Br)c2)N(C)C31 (centres undefined),2,-8,1,-8,1,x
CC(C)COC(=O)N1CCCCC1c1cc(C(=O)NCc2cccnc2)no1 (centres undefined),4,-3,x,-1,-1,x
Cn1ncc2c(Nc3cccc(Cl)c3)nc(Nc3cccc(Cl)c3)nc21,-8,57*,0,15,0,28
O=C(NC1CCCCC1)C(c1cccc2ccccc12)n1c(=O)c(-c2ccco2)nc2ccccc21 (centres undefined),-12,x,x,6,x,x
SMILES,MT1-MMP act inh,FAS-TE inh,DAGLB inhibitor,SKN-1 inh,iPSC survival up,FAS-TE inh conf
CCOC(=O)[C@H]1[C@H]2COc3ccc(Br)cc3[C@@H]2N2C(=O)c3ccc(Cl)cc3NC(=O)[C@@]12C,-35,78*,-8,14,6,28
O=C(CN1C(=O)/C(=C2/SC(=S)N(CCS(=O)(=O)O)C2=O)c2ccccc21)Nc1cccc(Br)c1,3,-1,2,-1,1,x
COc1ccc(C2c3c(ccc4ccccc34)Oc3ncn4nc(-c5ccco5)nc4c32)cc1 (centres undefined),7,72*,-1,22,2,14
CCOC(=O)Cn1ncn(-c2ccc(OC(F)(F)F)cc2)c1=O,4,-2,0,-12,1,x
C=CCn1c(-c2ccccc2)cc(SC)c(C#N)c1=O,-6,21,-9,0,1,x
CCOC(=O)c1c(NC(=O)c2ccc(N3C(=O)[C@@H]4[C@H](C3=O)[C@H]3C=C[C@@H]4C3)cc2)sc2c1CCCC2,-1,62*,0,3,1,9
N#C/C(=C/c1ccc2c(c1)OCO2)C(=O)NCCc1c[nH]c2ccccc12,-3,52*,0,3,-1,34
CCCC(C)(C)C(=O)N1CCC1(C)C(=O)Nc1cccc2ccccc12 (centres undefined),-1,14,x,8,-1,x
N#Cc1cccnc1N1CCN(C(=O)c2cccc3c2C(=O)c2ccc(-c4ccc(Cl)c(C(F)(F)F)c4)cc2S3(=O)=O)CC1,9,80*,5,22,-2,2
C[C@]12C(=O)N(c3cccc(Cl)c3)C(=O)N1[C@@H]1c3ccccc3OC[C@@H]1[C@H]2c1ccccc1,1,58*,-16,-9,1,35
Cc1ccc(NC(=O)C2=C(c3ccccc3)S(=O)(=O)CCS2(=O)=O)cc1,-3,75*,0,-7,-1,83*
CN(CC(=O)Nc1ccc(Cl)c(C(F)(F)F)c1)C(=O)C1CC(=O)N(c2ccc3c(c2)OCCO3)C1 (centres undefined),-1,54*,0,5,0,27*
C[C@]12C(=O)N(c3cccc(F)c3)C(=O)N1[C@H]1c3ccccc3OC[C@@H]1[C@H]2c1ccccc1,-4,68*,-13,9,-3,39
CCN(CC)c1nc2ccccc2n2cnnc12,x,1,1,32,0,x
Cc1ccccc1-n1cnc2c(sc3nc(N4CCOCC4)c4c(c32)CCCC4)c1=O,-9,66*,-4,13,0,13
